The values that follow come from ChEMBL document CHEMBL1131336, “Synthesis and serotonin receptor affinities of a series of trans-2-(indol-3-yl)cyclopropylamine derivatives” (J Med Chem, 1998).

Assay [1] deals with 5-hydroxytryptamine receptor 2B (Homo sapiens, UniProt P41595). Description: Binding affinity against the cloned human 5-hydroxytryptamine 2B receptor using [3H]5-HT as the radioligand. In short, it runs like this:
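Membranes come from AV12 hamster fibroblasts stably expressing the human receptor. About 2 nM [3H]-5-HT is used with drug dilutions spanning 6 log units, in 3 mM CaCl2, 10 µM pargyline, 50 mM Tris and 0.1% ascorbic acid, pH 7.4. Triplicate tubes with 100-150 µg protein, 15 min at 37 °C, PEI-soaked GF/B filtration. Nonspecific binding set with 10 µM 5-HT or 10 µM 1-naphthylpiperazine.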

In assay [2] the target is T1, 5-hydroxytryptamine receptor 2C (Homo sapiens, UniProt P28335).
T1 sequence (P28335 whole entry): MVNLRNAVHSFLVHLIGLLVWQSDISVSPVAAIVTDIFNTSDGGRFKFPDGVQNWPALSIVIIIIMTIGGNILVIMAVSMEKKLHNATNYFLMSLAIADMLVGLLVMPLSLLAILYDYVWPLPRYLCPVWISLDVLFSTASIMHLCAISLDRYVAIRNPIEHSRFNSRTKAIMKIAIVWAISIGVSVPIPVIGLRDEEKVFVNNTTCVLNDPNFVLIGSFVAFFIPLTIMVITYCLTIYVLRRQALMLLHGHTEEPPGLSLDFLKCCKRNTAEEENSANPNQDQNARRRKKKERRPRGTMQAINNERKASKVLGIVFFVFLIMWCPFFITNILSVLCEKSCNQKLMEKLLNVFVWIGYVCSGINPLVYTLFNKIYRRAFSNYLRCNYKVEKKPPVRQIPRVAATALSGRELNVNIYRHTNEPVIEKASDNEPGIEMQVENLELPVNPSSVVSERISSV
Description: Binding affinity against the cloned human 5-hydroxytryptamine 2C receptor using [125I]DOI as the radioligand. In a few lines:
(§1)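 AV12 hamster fibroblast membranes stably expressing the human receptor, with 0.07-0.15 nM [125I]DOI. Buffer is 10 µM pargyline, 9.75 mM MgCl2, 0.5 mM EDTA, 0.1% ascorbate and 50 mM Tris pH 7.4. Incubation 30 min at 37 °C with about 40 µg (5-HT2A) or 30 µg (5-HT2C) protein, then gamma counting. Nonspecific binding set with 1 µM ketanserin (2A) or 10 µM mianserin (2C).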

Assay [3] addresses 5-hydroxytryptamine receptor 2A (Homo sapiens, UniProt P28223). In words: Binding affinity against the cloned human 5-hydroxytryptamine 2A receptor using [125I]DOI as the radioligand. In a few lines:
as §1

Assay [4] concerns the target T2, 5-hydroxytryptamine receptor 1A (Rattus norvegicus, UniProt P19327).
T2 sequence (P19327 whole entry): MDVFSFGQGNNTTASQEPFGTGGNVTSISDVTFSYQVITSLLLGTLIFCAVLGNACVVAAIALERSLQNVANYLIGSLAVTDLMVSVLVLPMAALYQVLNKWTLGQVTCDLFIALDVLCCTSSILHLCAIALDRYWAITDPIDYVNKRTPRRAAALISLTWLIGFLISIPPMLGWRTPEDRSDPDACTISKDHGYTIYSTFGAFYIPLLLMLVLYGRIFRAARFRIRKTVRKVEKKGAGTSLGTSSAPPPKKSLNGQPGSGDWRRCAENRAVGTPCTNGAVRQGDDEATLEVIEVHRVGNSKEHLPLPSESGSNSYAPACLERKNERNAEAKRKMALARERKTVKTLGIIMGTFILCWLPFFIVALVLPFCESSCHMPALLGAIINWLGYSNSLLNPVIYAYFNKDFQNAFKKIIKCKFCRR
Description: Binding affinity against the 5-hydroxytryptamine 1A receptor labelled with [3H]8-OH-DPAT in rat hippocampal homogenates. Format: tissue-based, Hippocampus. In short, it runs like this: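 Buffer is 50 mM Tris HCl pH 7.4 with 0.5 mM Na2EDTA, 0.1% Na ascorbate and pargyline. Triplicate tubes with 200-400 µg protein, 15 min at 37 °C, GF/C filtration. Nonspecific binding set with 10 µM 5-HT.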

What is called Ki is a dissociation constant, usually derived from enzyme kinetics or from competition with a known ligand.

5-hydroxytryptamine receptor 2A, sequence (P28223 whole entry): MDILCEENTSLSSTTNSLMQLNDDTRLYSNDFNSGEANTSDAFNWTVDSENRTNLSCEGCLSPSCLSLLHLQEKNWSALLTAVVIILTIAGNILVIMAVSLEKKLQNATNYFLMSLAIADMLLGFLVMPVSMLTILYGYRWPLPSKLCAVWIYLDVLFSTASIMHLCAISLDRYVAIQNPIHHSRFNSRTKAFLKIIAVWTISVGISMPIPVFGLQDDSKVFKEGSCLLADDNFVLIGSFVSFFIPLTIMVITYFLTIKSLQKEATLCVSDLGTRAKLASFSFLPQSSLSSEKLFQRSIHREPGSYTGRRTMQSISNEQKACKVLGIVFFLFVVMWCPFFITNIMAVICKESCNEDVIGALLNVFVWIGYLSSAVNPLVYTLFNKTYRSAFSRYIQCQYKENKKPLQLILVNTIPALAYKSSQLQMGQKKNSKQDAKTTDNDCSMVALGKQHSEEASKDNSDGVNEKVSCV
5-hydroxytryptamine receptor 2B, sequence (P41595 whole entry): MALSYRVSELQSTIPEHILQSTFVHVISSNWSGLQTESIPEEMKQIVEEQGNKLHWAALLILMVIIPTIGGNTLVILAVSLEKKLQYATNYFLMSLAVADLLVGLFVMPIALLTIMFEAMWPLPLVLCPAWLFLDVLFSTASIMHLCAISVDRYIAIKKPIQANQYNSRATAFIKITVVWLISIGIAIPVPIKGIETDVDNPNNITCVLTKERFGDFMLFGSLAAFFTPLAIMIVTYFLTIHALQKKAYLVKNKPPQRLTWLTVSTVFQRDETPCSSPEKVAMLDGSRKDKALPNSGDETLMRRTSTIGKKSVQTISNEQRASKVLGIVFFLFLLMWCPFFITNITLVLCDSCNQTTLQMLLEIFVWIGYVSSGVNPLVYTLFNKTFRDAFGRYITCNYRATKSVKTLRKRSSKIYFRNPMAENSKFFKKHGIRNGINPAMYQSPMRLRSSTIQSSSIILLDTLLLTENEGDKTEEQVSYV

As for `COc1ccc2[nH]cc(C3CC3N)c2c1` (stereo not drawn), the inhibitory constant (Ki) in assay [1] is 38.1 nM; in assay [2] it was 17.8 nM; in assay [3] it was 30.9 nM; in assay [4] it was 40.1 nM.
Take `NC1CC1c1c[nH]c2ccc(F)cc12` (stereo not drawn): the Ki in assay [1] stood at 5.7 nM; in assay [2] it was 1.9 nM; in assay [3] it was 10.2 nM; in assay [4], 258 nM.
For `COc1cccc2[nH]cc(C3CC3N)c12` (stereo not drawn), the results for the inhibitory constant (Ki) in assay [1], in assay [2] and in assay [3] were 64.9 nM, 11.8 nM and 45.9 nM, respectively.
On to `CC(CN)c1c[nH]c2ccccc12` (stereo not drawn), for which the inhibitory constant (Ki) worked out at 87 nM in assay [1], 9.3 nM in assay [2] and 41 nM in assay [3].
In the same order, the values of `COc1ccc2[nH]cc(C(C)CN)c2c1` (stereo not drawn) are 8.3 nM, 1 nM and 2.2 nM.
`N[C@H]1C[C@@H]1c1c[nH]c2ccccc12`: the Ki amounted to 93.5 nM in assay [1], 21.3 nM in assay [2], 132 nM in assay [3] and 810 nM in assay [4].
In the same order, the values of `N[C@@H]1C[C@H]1c1c[nH]c2ccccc12` are 58.5 nM, 44.1 nM, 98.2 nM and 258 nM.
For the molecule `NC1CC1c1c[nH]c2ccccc12` (racemic), the results for the Ki in assay [1], in assay [2] and in assay [3] were 58.3 nM, 29.9 nM and 164 nM, respectively.
